≈ marks a conversion by molar mass, not a printed value. Calls of active or inactive are those of the source. The calls are words filed in the database; no cut-off is given here.
What was measured:
HEK293 = assay: Cytotoxicity against HEK293 cells assessed as decrease in cell viability at 1 to 200 uM after 24 hrs by Alamar Blue assay; type: cell-based; settings: human, hek293, 24 h
Procedure, shortened: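 HEK293 cells in DMEM HG, 10% FBS, 1% pen-strep, 37 °C 5% CO2, passage under 30, used at 80% confluency; seeded 1×10^4/well, after 24 h washed and treated 24 h with 1–200 µM in complete medium; alamar blue (0.15 mg/mL) added for 4 h, absorbance 570 and 600 nm; viability relative to untreated cells as 100%.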

Pseudomonas aeruginosa = assay: Antibacterial activity against Pseudomonas aeruginosa at 5 to 100 ug after 18 hrs by agar disk-diffusion method; type: functional, organism-based
Procedure, shortened: (§1)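 Agar disk diffusion per CLSI: compound loaded on sterile 6 mm paper disks, dried, placed on Mueller Hinton agar lawned with bacteria at McFarland 0.5; cefotaxime positive and DMSO solvent controls; 37 °C for 18 h; zone of inhibition diameter measured to nearest whole mm.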

Staphylococcus aureus [1] = assay: Antibacterial activity against Staphylococcus aureus ATCC 29213 at 30 ug after 18 hrs by agar disk-diffusion method; type: functional; procedure, shortened: as §1
Escherichia coli = assay: Antibacterial activity against Escherichia coli ATCC 25922 at 5 to 100 ug after 18 hrs by agar disk-diffusion method; type: functional, organism-based; procedure, shortened: as §1
Staphylococcus aureus [2] = assay: Antibiofilm activity against Staphylococcus aureus ATCC 29213 at 128 ug/ml after 18 hrs by XTT-menadione assay relative to control; type: functional
Procedure, shortened: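 Biofilms grown 24 h at 37 °C from suspension at OD600 0.1 in tryptic soy broth with 1% glucose, washed twice with saline, exposed 18 h at 37 °C to twofold serial dilutions; growth and sterility controls. Read by XTT (0.5 mg/mL)–menadione (10 µM) in MHB, 1 h dark at 37 °C, absorbance 450 nm; MBIC50 and MBIC100 = 50% and 100% inhibition.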

Staphylococcus aureus [3] = assay: Antibacterial activity against Staphylococcus aureus ATCC 29213 at 5 to 100 ug after 18 hrs by agar disk-diffusion method; type: functional, organism-based; procedure, shortened: as §1
Staphylococcus aureus [4] = assay: Antibacterial activity against Staphylococcus aureus ATCC 29213 after 18 hrs by broth microdilution method; type: functional, organism-based; settings: ATCC 29213, 18 h
Procedure, shortened: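 Broth microdilution per CLSI for water-insoluble agents: twofold serial dilutions made in DMSO at 100x final, diluted in Mueller Hinton broth to 1% final DMSO; 5x10^5 cfu/mL bacteria exposed 18 h at 37 °C with positive, growth and sterility controls. MIC = lowest concentration giving complete growth inhibition (turbidity and XTT reduction); IC50 from OD600 dose-response inflection point.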

SMILES	Activity (HEK293)	Activity (Pseudomonas aeruginosa)	Activity (Escherichia coli)	Activity (Staphylococcus aureus [3])	also measured
C[C@H](CCC(=O)NCCNC(=O)CC[C@@H](C)[C@H]1CC[C@H]2[C@@H]3[C@H](O)C[C@@H]4C[C@H](O)CC[C@]4(C)[C@H]3C[C@H](O)[C@]12C)[C@H]1CC[C@H]2[C@@H]3[C@H](O)C[C@@H]4C[C@H](O)CC[C@]4(C)[C@H]3C[C@H](O)[C@]12C	Non-Toxic	inactive	inactive	–	Activity (Staphylococcus aureus [1]): inactive
CN[C@H](CC(C)C)C(=O)N[C@H]1C(=O)N[C@@H](CC(N)=O)C(=O)N[C@H]2C(=O)N[C@H]3C(=O)N[C@H](C(=O)N[C@H](C(=O)O)c4cc(O)cc(O)c4-c4cc3ccc4O)[C@H](O)c3ccc(c(Cl)c3)Oc3cc2cc(c3O[C@@H]2O[C@H](CO)[C@@H](O)[C@H](O)[C@H]2O[C@H]2C[C@](C)(N)[C@H](O)[C@H](C)O2)Oc2ccc(cc2Cl)[C@H]1O [VANCOMYCIN]	–	–	–	–	Activity (Staphylococcus aureus [2]): <50%
CC(=O)N(CCNC(=O)CC[C@@H](C)[C@H]1CC[C@H]2[C@@H]3[C@H](O)C[C@@H]4C[C@H](O)CC[C@]4(C)[C@H]3C[C@H](O)[C@]12C)CCNC(=O)CC[C@@H](C)[C@H]1CC[C@H]2[C@@H]3[C@H](O)C[C@@H]4C[C@H](O)CC[C@]4(C)[C@H]3C[C@H](O)[C@]12C	–	inactive	inactive	inactive	–
C[C@H](CCC(=O)NCCNC(=O)CC[C@@H](C)[C@H]1CC[C@H]2[C@@H]3CC[C@@H]4C[C@H](O)CC[C@]4(C)[C@H]3C[C@H](O)[C@]12C)[C@H]1CC[C@H]2[C@@H]3CC[C@@H]4C[C@H](O)CC[C@]4(C)[C@H]3C[C@H](O)[C@]12C	Non-Toxic	inactive	inactive	–	Activity (Staphylococcus aureus [1]): inactive
C[C@H](CCC(=O)NCCCNC(=O)CC[C@@H](C)[C@H]1CC[C@H]2[C@@H]3[C@H](O)C[C@@H]4C[C@H](O)CC[C@]4(C)[C@H]3C[C@H](O)[C@]12C)[C@H]1CC[C@H]2[C@@H]3[C@H](O)C[C@@H]4C[C@H](O)CC[C@]4(C)[C@H]3C[C@H](O)[C@]12C	Non-Toxic	inactive	inactive	–	Activity (Staphylococcus aureus [1]): inactive
C[C@H](CCC(=O)NCCN(CCNC(=O)CC[C@@H](C)[C@H]1CC[C@H]2[C@@H]3CC[C@@H]4C[C@H](O)CC[C@]4(C)[C@H]3C[C@H](O)[C@]12C)CCNC(=O)CC[C@@H](C)[C@H]1CC[C@H]2[C@@H]3CC[C@@H]4C[C@H](O)CC[C@]4(C)[C@H]3C[C@H](O)[C@]12C)[C@H]1CC[C@H]2[C@@H]3CC[C@@H]4C[C@H](O)CC[C@]4(C)[C@H]3C[C@H](O)[C@]12C	Non-Toxic	inactive	inactive	inactive	–
C[C@H](CCC(=O)NCCN(CCNC(=O)CC[C@@H](C)[C@H]1CC[C@H]2[C@@H]3[C@H](O)C[C@@H]4C[C@H](O)CC[C@]4(C)[C@H]3C[C@H](O)[C@]12C)CCNC(=O)CC[C@@H](C)[C@H]1CC[C@H]2[C@@H]3[C@H](O)C[C@@H]4C[C@H](O)CC[C@]4(C)[C@H]3C[C@H](O)[C@]12C)[C@H]1CC[C@H]2[C@@H]3[C@H](O)C[C@@H]4C[C@H](O)CC[C@]4(C)[C@H]3C[C@H](O)[C@]12C	Non-Toxic	inactive	inactive	inactive	–
C[C@H](CCC(=O)NCCNCCNC(=O)CC[C@@H](C)[C@H]1CC[C@H]2[C@@H]3CC[C@@H]4C[C@H](O)CC[C@]4(C)[C@H]3C[C@H](O)[C@]12C)[C@H]1CC[C@H]2[C@@H]3CC[C@@H]4C[C@H](O)CC[C@]4(C)[C@H]3C[C@H](O)[C@]12C	–	inactive	inactive	–	Activity (Staphylococcus aureus [1]): inactive
NCC[C@H](O)C(=O)N[C@@H]1C[C@H](N)[C@@H](O[C@H]2O[C@H](CN)[C@@H](O)[C@H](O)[C@H]2O)[C@H](O)[C@H]1O[C@H]1O[C@H](CO)[C@@H](O)[C@H](N)[C@H]1O [AMIKACIN]	–	–	–	–	Activity (Staphylococcus aureus [2]): <50%
CO/N=C(\C(=O)N[C@@H]1C(=O)N2C(C(=O)O)=C(COC(C)=O)CS[C@H]12)c1csc(N)n1 [CEFOTAXIME]	–	–	–	–	Activity (Staphylococcus aureus [2]): <50%
CCCCCCCCCCCCCCCC(=O)NCCN(CCNC(=O)OC(C)(C)C)C(=O)OC(C)(C)C	–	inactive	inactive	–	–
C[C@H](CCC(=O)NCCN(CCN(CCNC(=O)CC[C@@H](C)[C@H]1CC[C@H]2[C@@H]3[C@H](O)C[C@@H]4C[C@H](O)CC[C@]4(C)[C@H]3C[C@H](O)[C@]12C)C(=O)OC(C)(C)C)C(=O)OC(C)(C)C)[C@H]1CC[C@H]2[C@@H]3[C@H](O)C[C@@H]4C[C@H](O)CC[C@]4(C)[C@H]3C[C@H](O)[C@]12C	–	inactive	inactive	inactive	–
CCCCCCCCCCCCCCCC(=O)N(CCNC(=O)CC[C@@H](C)[C@H]1CC[C@H]2[C@@H]3[C@H](O)C[C@@H]4C[C@H](O)CC[C@]4(C)[C@H]3C[C@H](O)[C@]12C)CCNC(=O)CC[C@@H](C)[C@H]1CC[C@H]2[C@@H]3[C@H](O)C[C@@H]4C[C@H](O)CC[C@]4(C)[C@H]3C[C@H](O)[C@]12C	–	inactive	inactive	inactive	–
CCCCCCCCCCCCCCCC(=O)NCCNCCN	–	inactive	inactive	–	–
C[C@H](CCC(=O)N1CCCN(C(=O)CC[C@@H](C)[C@H]2CC[C@H]3[C@@H]4[C@H](O)C[C@@H]5C[C@H](O)CC[C@]5(C)[C@H]4C[C@H](O)[C@]23C)CCN(C(=O)CC[C@@H](C)[C@H]2CC[C@H]3[C@@H]4[C@H](O)C[C@@H]5C[C@H](O)CC[C@]5(C)[C@H]4C[C@H](O)[C@]23C)CCCN(C(=O)CC[C@@H](C)[C@H]2CC[C@H]3[C@@H]4[C@H](O)C[C@@H]5C[C@H](O)CC[C@]5(C)[C@H]4C[C@H](O)[C@]23C)CC1)[C@H]1CC[C@H]2[C@@H]3[C@H](O)C[C@@H]4C[C@H](O)CC[C@]4(C)[C@H]3C[C@H](O)[C@]12C	Non-Toxic	inactive	inactive	inactive	–
C[C@H](CCC(=O)NCCCCCNC(=O)CC[C@@H](C)[C@H]1CC[C@H]2[C@@H]3[C@H](O)C[C@@H]4C[C@H](O)CC[C@]4(C)[C@H]3C[C@H](O)[C@]12C)[C@H]1CC[C@H]2[C@@H]3[C@H](O)C[C@@H]4C[C@H](O)CC[C@]4(C)[C@H]3C[C@H](O)[C@]12C	–	inactive	inactive	inactive	–
CCCCCCCCCCCCCCCC(=O)NCCNCCNC(=O)CC[C@@H](C)[C@H]1CC[C@H]2[C@@H]3[C@H](O)C[C@@H]4C[C@H](O)CC[C@]4(C)[C@H]3C[C@H](O)[C@]12C	–	inactive	inactive	inactive	–
O=C(O)c1cn(C2CC2)c2cc(N3CCNCC3)c(F)cc2c1=O [CIPROFLOXACIN]	–	–	–	–	Activity (Staphylococcus aureus [2]): <50%
CC(C)(C)OC(=O)NCCN(CCN)C(=O)OC(C)(C)C	–	inactive	inactive	–	–
C[C@H](CCC(=O)NCCNCCNCCNC(=O)CC[C@@H](C)[C@H]1CC[C@H]2[C@@H]3[C@H](O)C[C@@H]4C[C@H](O)CC[C@]4(C)[C@H]3C[C@H](O)[C@]12C)[C@H]1CC[C@H]2[C@@H]3[C@H](O)C[C@@H]4C[C@H](O)CC[C@]4(C)[C@H]3C[C@H](O)[C@]12C	–	inactive	inactive	–	IC50 (Staphylococcus aureus [4]): 12.1 µg/mL (≈ 13 µM); MIC (Staphylococcus aureus [4]): 16 µg/mL (≈ 17.3 µM); zone of inhibition at 30 µg/disc (Staphylococcus aureus [1]; ATCC 29213, 18 h, read-out: DIZ): 11 mm
C[C@H](CCC(=O)NCCCNC(=O)CC[C@@H](C)[C@H]1CC[C@H]2[C@@H]3CC[C@@H]4C[C@H](O)CC[C@]4(C)[C@H]3C[C@H](O)[C@]12C)[C@H]1CC[C@H]2[C@@H]3CC[C@@H]4C[C@H](O)CC[C@]4(C)[C@H]3C[C@H](O)[C@]12C	Non-Toxic	inactive	inactive	–	Activity (Staphylococcus aureus [1]): inactive
